Test results reported in ChEMBL document CHEMBL1139962, “Synthesis and anthelmintic activity of cyclohexadepsipeptides with cyclohexylmethyl side chains” (Bioorg Med Chem Lett, 2007).

Tests used:
[1] = Partition coefficient, log P at pH 2.3; type: physicochemical; details: octanol/water
[2] = test system: Haemonchus contortus; assay: Anthelmintic activity against Haemonchus contortus Rudolphi L3 larvae infected sheep assessed as reduction of faecal egg counts at 5 mg/kg, po; type: functional, Feces; design: scale not given: the % may be the effect or the level left
Outline: (§1)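 Sheep experimentally infected with Haemonchus contortus Rudolphi L3 larvae; dosed after the parasite's prepatency period ended. Compound given orally in gelatine capsules. Faecal egg counts by McMaster method (Wetzel modification) on freshly obtained faeces, counted at regular intervals before and after treatment; activity expressed as reduction in egg counts.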

[3] = test system: Haemonchus contortus; assay: Anthelmintic activity against Haemonchus contortus Rudolphi L3 larvae infected sheep assessed as reduction of faecal egg counts at 0.50 mg/kg, po; type: functional, Feces; design: scale not given: the % may be the effect or the level left; details: dose 0.5 mg/kg; outline: as §1
[4] = test system: Haemonchus contortus; assay: Anthelmintic activity against Haemonchus contortus Rudolphi L3 larvae infected sheep assessed as reduction of faecal egg counts at 0.25 mg/kg, po; type: functional, Feces; design: scale not given: the % may be the effect or the level left; outline: as §1

SMILES	logP [1]	Activity [2]	Activity [3]	Activity [4]
CC[C@@H](C)[C@H]1C(=O)O[C@H](C(C)C)C(=O)N(C)[C@@H](Cc2ccccc2)C(=O)O[C@H](C(C)C)C(=O)N(C)[C@@H]([C@H](C)CC)C(=O)O[C@H](C(C)C)C(=O)N1C	5.46	>=95%		
CC[C@@H](C)[C@H]1C(=O)O[C@H](C(C)C)C(=O)N(C)[C@@H](CC2CCCCC2)C(=O)O[C@H](C(C)C)C(=O)N(C)[C@@H]([C@H](C)CC)C(=O)O[C@H](C(C)C)C(=O)N1C	6.3		75%	
CC[C@@H](C)[C@H]1C(=O)O[C@H](C)C(=O)N(C)[C@@H](Cc2ccccc2)C(=O)O[C@H](C)C(=O)N(C)[C@@H]([C@H](C)CC)C(=O)O[C@H](C)C(=O)N1C	4.28			50%
CC[C@@H](C)[C@H]1C(=O)O[C@H](C)C(=O)N(C)[C@@H](CC2CCCCC2)C(=O)O[C@H](C)C(=O)N(C)[C@@H]([C@H](C)CC)C(=O)O[C@H](C)C(=O)N1C	4.91			>=95%
CC(C)C[C@H]1C(=O)O[C@H](Cc2ccccc2)C(=O)N(C)[C@@H](CC(C)C)C(=O)O[C@H](C)C(=O)N(C)[C@@H](CC(C)C)C(=O)O[C@H](C)C(=O)N1C	4.63	<=50%		
CC(C)C[C@H]1C(=O)O[C@H](CC2CCCCC2)C(=O)N(C)[C@@H](CC(C)C)C(=O)O[C@H](C)C(=O)N(C)[C@@H](CC(C)C)C(=O)O[C@H](C)C(=O)N1C	5.57			75%
